# From ChEMBL document CHEMBL1157638, “Fluorescent epigenetic small molecule induces expression of the tumor suppressor ras-association domain family 1A and inhibits human prostate xenograft” (J Med Chem, 2010)
# Active and inactive are the calls of the source. No cut-off for these calls is given here.
# Tests used:
# [1] = test system: PC-3; experiment: Increase in RASSF1A gene expression in human PC3 cells at 15 uM after 3 days hrs by RT-PCR; format: functional
# How it was run: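 PC-3 cells incubated 3 days with compound, then RNA extracted with TRIzol. 500 ng total RNA reverse-transcribed with random hexamers. RASSF1A amplified with previously described primers and conditions. Products run on 1.5% agarose and stained with ethidium bromide. Bands quantified by densitometry against untreated cells, with RASSF1A re-expression from the reference alkaloid set to 100%.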
# [2] = test system: PC-3; experiment: […] in RASSF1A gene expression in human PC3 cells at 15 uM after 3 days hrs by RT-PCR; format: functional, cell-based
# [3] = test system: PC-3; experiment: Growth inhibition of human PC3 cells after 24 hrs by trypan blue exclusion method; format: functional; settings: PC-3, 24 h
# How it was run: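 PC-3 cells grown in phenol red-free IMEM with 10% FBS, 2 mM glutamine and penicillin/streptomycin at 37 °C, 5% CO2. Seeded in triplicate at 1.5 × 10⁴ cells/well. After 24 h, treated with DMSO vehicle or 1, 5, 15, 30 or 60 μM compound for 24 h. Cells trypsinized, stained with 0.4% trypan blue, and live and dead cells counted by hemocytometer. Mean ± SEM of three independent observations.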
# [4] = test system: PC-3; experiment: Decrease in DNA synthesis in human PC3 cells at 5 uM after 24 hrs by BrdU incorporation assay; format: functional, cell-based
# How it was run: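 PC-3 cells were seeded at 2 × 10⁴ cells/well and exposed to 5 μM compound or DMSO for 24 h. BrdU incorporation was read by chemiluminescent cell proliferation ELISA on a luminometer. Background without anti-BrdU-peroxidase was subtracted and values were normalized to untreated control. Values are mean ± SEM.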
# [5] = biological target: DNA (cytosine-5)-methyltransferase 1 (Homo sapiens) (UniProt P26358); experiment: Inhibition of DNA methyltransferase activity in human PC3 cells at 15 uM after 3 days; format: cell-based; settings: PC-3
# DNA (cytosine-5)-methyltransferase 1 (Homo sapiens), sequence (P26358 whole entry): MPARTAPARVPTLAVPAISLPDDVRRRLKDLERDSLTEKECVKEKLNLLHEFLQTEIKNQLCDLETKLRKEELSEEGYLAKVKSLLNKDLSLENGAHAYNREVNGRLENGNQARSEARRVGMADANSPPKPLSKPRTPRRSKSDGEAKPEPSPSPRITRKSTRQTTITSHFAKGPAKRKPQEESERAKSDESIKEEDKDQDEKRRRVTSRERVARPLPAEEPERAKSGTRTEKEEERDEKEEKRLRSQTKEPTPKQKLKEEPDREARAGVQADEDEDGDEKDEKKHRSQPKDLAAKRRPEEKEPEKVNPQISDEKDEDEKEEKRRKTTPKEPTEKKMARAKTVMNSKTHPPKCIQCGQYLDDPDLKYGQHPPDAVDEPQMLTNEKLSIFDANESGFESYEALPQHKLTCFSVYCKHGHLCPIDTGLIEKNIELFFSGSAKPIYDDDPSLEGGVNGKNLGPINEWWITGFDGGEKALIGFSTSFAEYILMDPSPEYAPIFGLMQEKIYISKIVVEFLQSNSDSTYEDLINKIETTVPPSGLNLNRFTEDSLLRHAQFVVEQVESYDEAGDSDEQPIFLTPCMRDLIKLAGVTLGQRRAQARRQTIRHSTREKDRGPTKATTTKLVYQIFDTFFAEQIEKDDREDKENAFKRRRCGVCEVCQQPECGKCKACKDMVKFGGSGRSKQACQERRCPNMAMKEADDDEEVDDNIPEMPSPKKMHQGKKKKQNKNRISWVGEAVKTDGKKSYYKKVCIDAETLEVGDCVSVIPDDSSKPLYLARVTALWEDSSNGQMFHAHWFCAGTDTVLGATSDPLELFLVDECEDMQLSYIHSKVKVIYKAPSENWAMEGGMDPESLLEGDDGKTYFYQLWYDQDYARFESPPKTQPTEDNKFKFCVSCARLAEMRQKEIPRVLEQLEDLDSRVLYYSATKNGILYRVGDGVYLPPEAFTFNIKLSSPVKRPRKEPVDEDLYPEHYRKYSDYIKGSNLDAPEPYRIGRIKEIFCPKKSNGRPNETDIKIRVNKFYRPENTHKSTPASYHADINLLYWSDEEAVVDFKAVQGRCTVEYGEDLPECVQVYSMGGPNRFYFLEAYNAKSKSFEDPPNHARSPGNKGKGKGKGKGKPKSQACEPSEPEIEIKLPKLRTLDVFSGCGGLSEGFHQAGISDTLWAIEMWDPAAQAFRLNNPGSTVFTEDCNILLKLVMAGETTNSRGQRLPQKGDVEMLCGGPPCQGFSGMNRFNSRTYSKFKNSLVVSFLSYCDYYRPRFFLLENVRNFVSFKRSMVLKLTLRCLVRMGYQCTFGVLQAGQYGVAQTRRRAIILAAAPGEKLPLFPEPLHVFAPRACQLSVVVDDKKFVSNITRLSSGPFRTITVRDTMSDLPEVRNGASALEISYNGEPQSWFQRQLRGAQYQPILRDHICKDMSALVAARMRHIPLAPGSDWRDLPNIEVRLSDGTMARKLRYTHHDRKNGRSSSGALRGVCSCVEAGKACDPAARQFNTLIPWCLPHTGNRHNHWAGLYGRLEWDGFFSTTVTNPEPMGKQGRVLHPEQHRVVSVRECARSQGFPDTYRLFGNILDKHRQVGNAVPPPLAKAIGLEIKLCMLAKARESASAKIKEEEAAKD
# How it was run: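 PC-3 cells in complete growth medium treated 3 days with compound, then harvested. Nuclear extracts prepared by kit protocol, and DNMT activity measured with a commercial DNMT activity kit against untreated cells. Mean of three independent experiments ± SEM.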
GI50 [3] [µM],Activity [5],Structure (SMILES),Activity [1],Activity [2],Activity [4]
22.9,–,COc1ccc2c(c1)[nH]c1cc(OS(=O)(=O)c3cccc4c(N(C)C)cccc34)c(C)cc12,inactive,inactive,–
48.9,–,COc1ccc2c(c1)[nH]c1cc(OCc3ccccc3)c(C)cc12,inactive,inactive,–
17.6,Active,COc1ccc2c(c1)[nH]c1c(C)c(OCc3ccccc3)ccc12,50%,–,Active
15.3,Active,COc1ccc2c(c1)[nH]c1cc(O)c(C)cc12,–,–,Active
18.7,Active,COc1ccc2c(c1)[nH]c1c(C)c(O)ccc12,–,–,–
